Compound activity from PubChem BioAssay.
Shown is part of a subset that was picked to be rich in hits.
XBP1 UPR activ: activators of adaptive arm of unfolded protein response (XBP1). CHO-XBP1 luciferase reporter, IRE1-XBP1 UPR activation, luminescence; percent of tunicamycin response, DMSO as zero. activation, % at 20 µM. actives 0.33% (n = 330,000). AID 463104;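 active = versus positive control, 20 µM dose yields 30% or more activation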
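Material: IRE1-XBP1 luciferase reporter CHO line / Quantity: one thousand reporter cells per well / Buffer or medium: F12 with 10% serum / Compound: 20 µM single concentration, DMSO 1% / Times: 6 h treatment, 37 °C / Detection: Steady-Glo luciferase glow luminescence, 10 min after reagent addition / Benchmarks: tunicamycin high, DMSO low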
CHOP UPR activ: activators of apoptotic arm of unfolded protein response (CHOP). CHO-CHOP luciferase reporter, UPR activation, luminescence; percent of tunicamycin response over DMSO baseline. activation, % at 10 µM. actives 0.34% (n = 330,000). AID 449763;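 active = at 10 µM dose, activation of 40% or more, normalized to positive control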
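Evaluation: % reporter activation, DMSO baseline versus tunicamycin full activation; System: CHO-CHOP luciferase reporter cell line; Input: 500 cells/well; Incubation: 6 h compound treatment, 37 °C; Measured by: Steady-Glo luciferase luminescence; Dosing: one dose, 10 µM in 0.5% DMSO; Buffer or medium: F12 medium, 10% FBS; Benchmarks: positive tunicamycin 10 µg/mL, negative DMSO alone.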
CHOP inh: blocks CHOP induction under ER stress | CHO-K1 CHOP-promoter luciferase, tunicamycin-induced, 15-18 h | actives 3.8% (n = 220,000) | inhibition, % at 10 µM;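 active = compounds that reduced the stress-induced luciferase reporter signal by more than about 70% of percent inhibition, limit read from the data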
PvdQ inh: blocks Pseudomonas aeruginosa PvdQ acylase activity; purified PvdQ acylase, fluorescence plate reader; inhibition, % at 10 µM; actives 0.063% (n = 340,000); AID 488965; in the data active = inhibition above about 30%, passing the limit was not always enough
CHOP inh conf: confirmation of CHOP induction inhibitors | CHO-CHOP promoter luciferase reporter, tunicamycin-induced, luminescence | inhibition, % at 10 µM | AID 504437 | shares compounds with CHOP inh | actives 45% (n = 2,100);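 active = mean of three repeat readings of reporter signal inhibition above a set limit, cut at about 70% in these data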
A number is an active result; n = inactive; x = no result shown.

SMILES | XBP1 UPR activ | CHOP UPR activ | CHOP inh | PvdQ inh | CHOP inh conf
C/C(=N\Nc1nc2ccccc2[nH]1)c1ccc([N+](=O)[O-])cc1 | n | n | 102 | n | n
CC1(c2ccccc2)CC(C)(C)N2C(=O)C3(C(C#N)=C(N)Oc4cc(O)ccc43)c3cccc1c32 (centres undefined) | n | n | 106 | n | 104
N#C/C(=C\c1ccc(F)cc1)c1nc(-c2ccco2)cs1 | n | n | 105 | n | n
COc1ccc(C(=O)C(OC(=O)c2ccc(C)c(NC(C)=O)c2)c2ccccc2)cc1 (centres undefined) | n | n | n | n | x
O=[N+]([O-])c1ccc(CSc2ncnc3c2ncn3[C@@H]2O[C@H](CO)[C@H](O)C2O)cc1 (some centres undefined) | x | x | n | x | x
O=[N+]([O-])c1ccc(-c2nc(C(Cl)Cl)c3ccccc3n2)cc1 | n | n | 105 | n | 124
CC(C)Nc1oc(-c2cccc3ccccc23)nc1C#N | n | n | 100.4 | n | n
CC1=C(C)CS(=O)N(S(=O)(=O)c2ccc(Cl)cc2)C1 (centres undefined) | n | n | x | n | n
O=C(N=c1ccn(-c2nc3ccccc3nc2NS(=O)(=O)c2ccc(Cl)cc2)cc1)c1cccs1 | n | n | 98 | n | n
CCOC(=O)C1=C(C)Nc2ccccc2N=C1NC(=O)c1oc2ccccc2c1COC | n | n | x | n | x
CCOC(=O)c1ccc(NC(=O)CCc2nc(-c3cccc(C)c3)no2)cc1 | n | n | 98 | n | n
CCOc1ccc(-c2cc(CCCC(=O)NCc3ccc(C)cc3)no2)cc1 | n | n | 96.3 | n | 78.0
O=[N+]([O-])c1ccccc1C1Nc2cccc3cccc(c23)N1 | n | n | 106 | n | n
CC1=C(C)/C(=N\OS(=O)(=O)c2ccccc2)C=CC1=O | n | n | x | n | 124
Cc1c[n+](C)ccc1CC1C([N+](=O)[O-])=C[N-]c2ncnn21 (centres undefined) | x | x | n | n | x
CC1(C)CC(CC(=O)Nc2ccc([N+](=O)[O-])cc2)C(=O)O1 (centres undefined) | n | n | n | n | x
CCOC(=O)c1c(NC(=O)CN2C(=O)NC3(CCCCC3C)C2=O)sc(C)c1CC (centres undefined) | n | n | x | n | x
COC(=O)c1ccc2c(c1)NC(=O)C(N(CC(C)C)CC(C)C)S2 (centres undefined) | n | n | n | n | x
Cc1cccc(CSCc2ccc(C(=O)NC(C)C)o2)c1 | n | n | x | n | x
COc1ccccc1NC(=O)c1c(N=Cc2ccccc2O)cnn1C | n | n | 100.7 | x | n
COc1ccccc1Nc1nc(NCC(C)C)nc(N)c1[N+](=O)[O-] | n | n | 100.6 | n | n
Cc1ccc(CN2CCN(C3CCCC3)C(CCO)C2)s1 (centres undefined) | n | n | n | n | x
CN1C(=O)/C(=C/c2cc(N=Nc3ccccc3)ccc2O)SC1=S | n | n | 104 | n | 104
Cc1cc2c3c(c1)C(C)(c1ccccc1)CC(C)(C)N3C(=O)C21C(C#N)=C(N)OC2=C1C(=O)CC(C)(C)C2 (centres undefined) | n | n | 107 | n | 97
Cn1c(SCC(=O)Nc2ccc(Cl)cc2F)nnc1-c1ccco1 | n | n | x | n | x
SMILES | XBP1 UPR activ | CHOP UPR activ | CHOP inh | PvdQ inh | CHOP inh conf
COC(=O)Oc1ccc(/C=N/NC(=O)CSCc2ccccc2Br)cc1OC | n | n | 96.1 | n | 75.1
O=C(Oc1c(CN2CCOCC2)cc(Cl)c2cccnc12)c1ccccc1 | n | n | n | n | x
Cc1cccc(Nc2nc(N)c([N+](=O)[O-])c(N3CCC(C)CC3)n2)c1 | n | n | 104 | n | n
COc1ccc(CN2CCN(C(=O)c3ccc(S(=O)(=O)NCc4ccco4)cc3)CC2)cc1 | n | n | x | n | x
O=C(Nc1cccc2ncccc12)c1ccc(OCc2ccccc2)cc1 | n | n | n | n | x
CC(C)=CCc1c(O)ccc(C(=O)Cc2ccccc2)c1O | n | n | 106 | n | n
Cc1ccc(S(=O)c2snnc2C)cc1 (centres undefined) | n | n | x | n | x
O=C(CNC(=O)c1ccc(Cl)cc1)N/N=C/C=C/c1ccccc1 | n | n | 99 | n | n
O=C1CSC(c2ccc(Cl)cc2)N1c1cccnc1 (centres undefined) | n | n | n | n | x
O=C(c1ccc(Cl)c([N+](=O)[O-])c1)N1CCCc2ccccc21 | n | n | x | n | x
Cc1ccc(NC(=O)Cn2nnc(C(=O)Nc3ccc(C)c(C)c3)c2N)cc1 | n | n | 97 | n | n
O=S(=O)(NC1CC1)c1ccc(S(=O)(=O)N2CCCC3(CCCCC3)C2)cc1 | n | n | 97 | n | 98
COc1ccc(C2=NN(c3ccccc3)C(c3cn(CCC(=O)O)nc3-c3ccccc3)C2)cc1 (centres undefined) | n | n | 96.1 | n | n
CC(C)Nc1ccc(C(CC(N)=O)NC(=O)Cc2cccc3ccccc23)cc1[N+](=O)[O-] (centres undefined) | n | n | n | n | x
NC(=O)c1ccc(OCC(F)(F)F)nc1 | n | n | n | n | x
CN=C(Nc1cc(Cl)ccc1Cl)SC1CC(=O)N(c2ccc(C(=O)OC)cc2)C1=O (centres undefined) | n | n | 105 | n | n
c1ccc2c(c1)-c1nc3ccccc3cc1C2N1CCOCC1 (centres undefined) | x | x | x | n | x
Cc1cccc(/C=N\NC(=O)c2ccc(Cl)cc2)c1O | n | n | 98 | n | n
COc1ccccc1-c1cc(C(F)(F)F)c(C#N)c(=O)[nH]1 | n | n | n | n | x
CN(C(=O)CCl)C1CCCc2ccccc21 (centres undefined) | x | x | 106 | n | 80
CCC(CC)NC(=O)Nc1cccc(C)c1C | n | n | n | n | x
COc1cc(/C=C/C(=O)OCC(=O)NCc2ccc(F)cc2)ccc1O | n | n | x | n | x
COC(=O)c1ccc2c(=O)n(NC(=O)C(c3ccccc3)c3ccccc3)c(=S)[nH]c2c1 | n | n | 102 | n | n
COc1ccc2c(C)nc(Nc3nc(C)c(C)c(=O)[nH]3)nc2c1 | n | n | 99 | n | 106
CCC(CC)N1CCN(CC2CC=CCC2)CC1 (centres undefined) | n | n | n | n | x
SMILES | XBP1 UPR activ | CHOP UPR activ | CHOP inh | PvdQ inh | CHOP inh conf
Cc1ccc2c(c1)c(=O)c1c3n2CCN(C(=O)CCl)C3CC1 (centres undefined) | n | n | x | n | n
CCN(CC)c1ccc2cc(/C(N)=N/NC(=O)c3cccs3)c(=O)oc2c1 | 93 | n | 102 | x | n
COc1ccccc1C1c2ccc3ccccc3c2Oc2ncn(CCN(C)C)c(=N)c21 (centres undefined) | n | n | x | n | x
CC(C1CC2CCC1C2)n1c(COc2ccccc2F)nnc1SCC(N)=O (centres undefined) | n | n | n | n | x
COc1ccc(C(C[N+](=O)[O-])C2(c3ccc(OC)c(OC)c3)C(=O)c3ccccc3C2=O)cc1 (centres undefined) | x | x | 104 | n | n
O=C(Nc1ccccc1N1CCOCC1)c1cccc(Oc2ccccc2)c1 | n | n | x | n | x
